# Activity calls are given as the source filed them. The rule behind the calls is not given here.
# What was measured:
# [1] = Cytotoxicity against BMNC isolated from multiple myeloma patient assessed as inhibition of hematopoietic progenitor colony formation at 30 uM; details: human
# [2] = Cytotoxicity against CD138-negative BMNC isolated from multiple myeloma patient assessed as cell viability at > 20 uM; details: human
# Method in brief: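 Bone marrow mononuclear cells were isolated by Ficoll-Paque separation from 6 myeloma patient aspirates, cultured, and treated with compound. Cells were stained for CD138 and Annexin V, and the decrease in CD138+ (myeloma) and CD138- (non-myeloma) populations was reported.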
# [3] = biological target: Tyrosine-protein kinase JAK2 (Homo sapiens) (UniProt O60674); assay: Inhibition of JAK2 JH1 domain (unknown origin) assessed as residual activity at 5 uM relative to control
# Method in brief: (§1)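 Kinase profiling used a KinomeScan at 5 µM across 132 kinases, including 37 with SH2 domains.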
# [4] = biological target: Tyrosine-protein kinase JAK1 (Homo sapiens) (UniProt P23458); assay: Inhibition of JAK1 (unknown origin) assessed as residual activity at 5 uM relative to control; method in brief: as §1
# [5] = biological target: T1, Signal transducer and activator of transcription 3 (Homo sapiens, UniProt P40763); assay: Inhibition of IL-6-induced Stat3 phosphorylation in serum-starved human U937 cells at 10 to 20 uM incubated for 4 hrs prior to IL-6 induction measured after 15 mins by phopsho-flow cytometric analysis; format: cell-based; details: U-937
# Method in brief: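 Serum-starved U937 cells were pretreated with compound for 4 h, then stimulated 15 min with IL-6 (Stat3), GM-CSF (Stat5) or IFN (Stat1). Phosphorylation of each STAT was quantified by phospho-flow cytometry.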
# [6] = tested on: JJN-3; assay: Induction of apoptosis in human JJN-3 cells at 10 to 20 uM by annexin V/propidium iodide staining-based flow cytometric analysis; format: functional, cell-based
# Method in brief: (§2)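 Apoptosis was measured by flow cytometry of Annexin V and propidium iodide staining. Viable, early apoptotic and late apoptotic cells were scored by quadrant, with time points at 24 and 48 h.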
# [7] = tested on: RPMI-8226; assay: Induction of apoptosis in human RPMI8226 cells at 10 to 20 uM by annexin V/propidium iodide staining-based flow cytometric analysis; format: functional, cell-based; details: TDE = time-dependent effect; method in brief: as §2
# [8] = tested on: RPMI-8226; assay: Induction of apoptosis in human RPMI8226 cells assessed as transformation of early apoptotic cells to late apoptotic cells measured at 48 hrs by annexin V/propidium iodide staining-based flow cytometric analysis; format: functional, cell-based; method in brief: as §2
# [9] = tested on: RPMI-8226; assay: Induction of apoptosis in human RPMI8226 cells assessed as transformation of viable cells to early apoptotic cells measured at 24 hrs by annexin V/propidium iodide staining-based flow cytometric analysis; format: functional, cell-based; method in brief: as §2
# [10] = tested on: JJN-3; assay: Induction of apoptosis in human JJN-3 cells assessed as induction of PARP cleavage at 10 to 30 uM by Western blot analysis; format: functional, cell-based
# Method in brief: (§3)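 Treated cells were washed in cold PBS and lysed 30 min on ice in Tris-HCl pH 7.4/NaCl/EDTA/1% NP-40 with PMSF, vanadate and protease inhibitors. Lysates were Bradford-normalized, and 10-30 µg protein was run on 7-10% SDS-PAGE and transferred to PVDF. Blots were blocked in 5% BSA/TBST, probed overnight at 4 °C, then with HRP secondary, and detected by ECL.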
# [11] = biological target: T1, Signal transducer and activator of transcription 3; assay: Inhibition of Stat3 in human JJN-3 cells assessed as downregulation of BCL-xL protein expression; format: cell-based; method in brief: as §3
# [12] = biological target: T1, Signal transducer and activator of transcription 3; assay: Inhibition of Stat3 in human JJN-3 cells assessed as downregulation of c-Myc protein expression after 6 hrs by Western blot analysis; format: cell-based; method in brief: as §3
# [13] = biological target: T1, Signal transducer and activator of transcription 3; assay: Inhibition of Stat3-mediated luciferase expression in human XG6 cells at 15 to 30 uM after 6 hrs relative to control; format: cell-based
# Method in brief: (§4)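 Myeloma cells stably carried a Stat3-driven firefly luciferase reporter (puromycin-selected) and a CMV-driven Renilla luciferase internal control (hygromycin-selected), each selected for 2 weeks. After drug treatment, dual luciferase activity was read as relative luciferase units, firefly/Renilla.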
# [14] = biological target: T1, Signal transducer and activator of transcription 3; assay: Inhibition of Stat3-mediated luciferase expression in human 8226 cells at 15 to 30 uM after 6 hrs relative to control; format: cell-based; method in brief: as §4
# [15] = biological target: T1, Signal transducer and activator of transcription 3; assay: Inhibition of Stat3-mediated luciferase expression in human 8226 cells after 6 hrs; format: cell-based; method in brief: as §4
# [16] = tested on: JJN-3; assay: Inhibition of total Stat3 level in human JJN-3 cells at 10 to 30 uM after 6 hrs by Western blot analysis; format: functional, cell-based; method in brief: as §3
# [17] = tested on: SK-MM-2; assay: Cytotoxicity against human SKMM-2 cells assessed as inhibition of cell viability after 72 hrs by MTT assay; format: functional, cell-based
# Method in brief: (§5)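 Myeloma lines were seeded at 1-3 x 10^4 cells per well onto compound or vehicle, in triplicate, and cultured 72 h at 37 °C in 5% CO2. Viability was measured colorimetrically by MTT assay relative to DMSO control. EC50 was fitted to a standard dose-response curve where applicable.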
# [18] = tested on: MM1.S; assay: Cytotoxicity against human MM1S cells assessed as inhibition of cell viability after 72 hrs by MTT assay; format: functional, cell-based; method in brief: as §5
# [19] = tested on: XG6; assay: Cytotoxicity against human XG6 cells assessed as inhibition of cell viability after 72 hrs by MTT assay; format: functional, cell-based; method in brief: as §5
# [20] = tested on: JJN-3; assay: Cytotoxicity against human JJN-3 cells assessed as inhibition of cell viability after 72 hrs by MTT assay; format: functional, cell-based; method in brief: as §5
# [21] = tested on: DU-145; assay: Cytotoxicity against human DU145 cells assessed as cell viability after 72 hrs by MTS assay; format: functional, cell-based; details: DU-145, 72 h
# Method in brief: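 Cells were seeded at 1-3 x 10^4 per well into wells already holding compound or vehicle, in triplicate. Incubation was 72 h at 37 °C in 5% CO2. Viability was read by MTS colorimetry relative to DMSO control, and EC50 was fitted to a standard dose-response curve where applicable.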
# [22] = biological target: T1, Signal transducer and activator of transcription 3; assay: Competitive binding affinity to Stat3 SH2 domain (unknown origin) using 5-FAM-GpYLPQTV-NH2 as probe assessed as phosphopetide complex formation after 30 mins by fluorescence polarization assay
# Method in brief: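 Fluorescence polarization. Recombinant STAT protein was incubated with the 5-FAM-GpYLPQTV-NH2 peptide probe and inhibitor for 30 min. Polarized fluorescence was plotted against inhibitor concentration, and IC50 was obtained by fitting a dose-response curve.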
# [23] = tested on: JJN-3; assay: Induction of apoptosis in human JJN-3 cells at 10 to 15 uM by annexin V/propidium iodide staining-based flow cytometric analysis; format: functional, cell-based; method in brief: as §2
# [24] = tested on: XG6; assay: Induction of apoptosis in human XG6 cells at 10 to 15 uM by annexin V/propidium iodide staining-based flow cytometric analysis; format: functional, cell-based; method in brief: as §2
# [25] = tested on: RPMI-8226; assay: Induction of apoptosis in human RPMI8226 cells at 10 to 15 uM by annexin V/propidium iodide staining-based flow cytometric analysis; format: functional, cell-based; details: TDE = time-dependent effect; method in brief: as §2
# [26] = tested on: JJN-3; assay: Induction of apoptosis in human JJN-3 cells assessed as induction of PARP cleavage at 5 to 10 uM by Western blot analysis; format: functional, cell-based; method in brief: as §3
# [27] = tested on: XG6; assay: Cytotoxicity against human XG6 cells assessed as cell viability at 7.5 uM after 72 hrs by MTT assay; format: functional, cell-based; method in brief: as §5
# [28] = tested on: RPMI-8226; assay: Cytotoxicity against human RPMI8226 cells assessed as cell viability at 7.5 uM after 72 hrs by MTT assay; format: functional, cell-based; method in brief: as §5
# [29] = biological target: T1, Signal transducer and activator of transcription 3; assay: Inhibition of Stat3-mediated luciferase expression in human XG6 cells at 7.5 to 15 uM after 6 hrs relative to control; format: cell-based; method in brief: as §4
# [30] = biological target: T1, Signal transducer and activator of transcription 3; assay: Inhibition of Stat3-mediated luciferase expression in human 8226 cells at 7.5 to 15 uM after 6 hrs relative to control; format: cell-based; method in brief: as §4
# [31] = tested on: JJN-3; assay: Inhibition of total Stat3 level in human JJN-3 cells at 5 to 10 uM after 6 hrs by Western blot analysis; format: functional, cell-based; method in brief: as §3
# T1 sequence (P40763 whole entry): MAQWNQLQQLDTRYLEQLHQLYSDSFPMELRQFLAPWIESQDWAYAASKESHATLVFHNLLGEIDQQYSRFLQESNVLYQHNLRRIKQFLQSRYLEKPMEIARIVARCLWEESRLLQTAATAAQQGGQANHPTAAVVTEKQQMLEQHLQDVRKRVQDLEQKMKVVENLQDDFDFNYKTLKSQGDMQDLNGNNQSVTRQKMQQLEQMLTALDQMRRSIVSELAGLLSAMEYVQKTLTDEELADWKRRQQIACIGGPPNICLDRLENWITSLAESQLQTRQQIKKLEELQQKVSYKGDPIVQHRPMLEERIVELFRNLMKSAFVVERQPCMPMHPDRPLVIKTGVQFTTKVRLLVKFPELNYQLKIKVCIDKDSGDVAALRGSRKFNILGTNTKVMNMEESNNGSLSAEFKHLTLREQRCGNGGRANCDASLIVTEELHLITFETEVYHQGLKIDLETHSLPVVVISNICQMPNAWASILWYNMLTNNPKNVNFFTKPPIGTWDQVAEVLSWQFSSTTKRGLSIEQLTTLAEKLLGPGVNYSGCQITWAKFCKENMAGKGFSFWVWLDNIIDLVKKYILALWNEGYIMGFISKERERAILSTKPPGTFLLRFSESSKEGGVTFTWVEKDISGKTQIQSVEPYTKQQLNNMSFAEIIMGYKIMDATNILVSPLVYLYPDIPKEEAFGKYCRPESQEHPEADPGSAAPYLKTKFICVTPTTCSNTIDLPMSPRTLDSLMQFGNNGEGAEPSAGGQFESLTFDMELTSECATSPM
# Chain of Tyrosine-protein kinase JAK1 (Homo sapiens) (P23458 whole entry): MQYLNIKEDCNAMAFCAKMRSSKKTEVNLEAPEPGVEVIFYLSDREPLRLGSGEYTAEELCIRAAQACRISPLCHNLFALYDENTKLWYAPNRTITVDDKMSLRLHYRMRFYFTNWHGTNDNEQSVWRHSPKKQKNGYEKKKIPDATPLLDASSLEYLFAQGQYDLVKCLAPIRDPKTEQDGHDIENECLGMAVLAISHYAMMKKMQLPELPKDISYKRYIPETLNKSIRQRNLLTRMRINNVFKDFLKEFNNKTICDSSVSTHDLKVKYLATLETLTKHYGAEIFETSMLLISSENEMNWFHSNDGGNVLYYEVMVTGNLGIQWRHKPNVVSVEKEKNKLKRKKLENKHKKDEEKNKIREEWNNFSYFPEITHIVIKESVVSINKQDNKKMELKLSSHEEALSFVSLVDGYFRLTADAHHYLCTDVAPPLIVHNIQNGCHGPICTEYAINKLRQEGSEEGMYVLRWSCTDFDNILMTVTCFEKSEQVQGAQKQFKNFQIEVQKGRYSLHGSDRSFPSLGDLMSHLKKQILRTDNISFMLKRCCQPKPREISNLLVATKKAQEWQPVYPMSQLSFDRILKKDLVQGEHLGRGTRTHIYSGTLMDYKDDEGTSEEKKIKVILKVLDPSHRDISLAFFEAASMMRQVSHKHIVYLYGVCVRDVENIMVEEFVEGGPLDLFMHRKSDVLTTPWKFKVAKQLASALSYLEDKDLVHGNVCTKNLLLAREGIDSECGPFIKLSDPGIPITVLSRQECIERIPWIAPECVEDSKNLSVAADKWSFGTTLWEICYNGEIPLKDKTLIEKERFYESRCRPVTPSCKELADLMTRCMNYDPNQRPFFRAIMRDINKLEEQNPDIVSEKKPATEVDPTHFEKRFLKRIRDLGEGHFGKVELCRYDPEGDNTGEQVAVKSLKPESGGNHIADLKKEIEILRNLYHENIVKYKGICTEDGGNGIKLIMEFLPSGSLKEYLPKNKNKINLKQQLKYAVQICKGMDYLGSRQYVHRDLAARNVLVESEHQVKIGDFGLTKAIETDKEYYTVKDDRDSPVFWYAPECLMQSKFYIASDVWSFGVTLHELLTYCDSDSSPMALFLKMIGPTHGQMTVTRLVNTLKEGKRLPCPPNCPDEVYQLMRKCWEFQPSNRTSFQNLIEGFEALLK
# Chain of Tyrosine-protein kinase JAK2 (Homo sapiens) (O60674 whole entry, the tested form may be a part): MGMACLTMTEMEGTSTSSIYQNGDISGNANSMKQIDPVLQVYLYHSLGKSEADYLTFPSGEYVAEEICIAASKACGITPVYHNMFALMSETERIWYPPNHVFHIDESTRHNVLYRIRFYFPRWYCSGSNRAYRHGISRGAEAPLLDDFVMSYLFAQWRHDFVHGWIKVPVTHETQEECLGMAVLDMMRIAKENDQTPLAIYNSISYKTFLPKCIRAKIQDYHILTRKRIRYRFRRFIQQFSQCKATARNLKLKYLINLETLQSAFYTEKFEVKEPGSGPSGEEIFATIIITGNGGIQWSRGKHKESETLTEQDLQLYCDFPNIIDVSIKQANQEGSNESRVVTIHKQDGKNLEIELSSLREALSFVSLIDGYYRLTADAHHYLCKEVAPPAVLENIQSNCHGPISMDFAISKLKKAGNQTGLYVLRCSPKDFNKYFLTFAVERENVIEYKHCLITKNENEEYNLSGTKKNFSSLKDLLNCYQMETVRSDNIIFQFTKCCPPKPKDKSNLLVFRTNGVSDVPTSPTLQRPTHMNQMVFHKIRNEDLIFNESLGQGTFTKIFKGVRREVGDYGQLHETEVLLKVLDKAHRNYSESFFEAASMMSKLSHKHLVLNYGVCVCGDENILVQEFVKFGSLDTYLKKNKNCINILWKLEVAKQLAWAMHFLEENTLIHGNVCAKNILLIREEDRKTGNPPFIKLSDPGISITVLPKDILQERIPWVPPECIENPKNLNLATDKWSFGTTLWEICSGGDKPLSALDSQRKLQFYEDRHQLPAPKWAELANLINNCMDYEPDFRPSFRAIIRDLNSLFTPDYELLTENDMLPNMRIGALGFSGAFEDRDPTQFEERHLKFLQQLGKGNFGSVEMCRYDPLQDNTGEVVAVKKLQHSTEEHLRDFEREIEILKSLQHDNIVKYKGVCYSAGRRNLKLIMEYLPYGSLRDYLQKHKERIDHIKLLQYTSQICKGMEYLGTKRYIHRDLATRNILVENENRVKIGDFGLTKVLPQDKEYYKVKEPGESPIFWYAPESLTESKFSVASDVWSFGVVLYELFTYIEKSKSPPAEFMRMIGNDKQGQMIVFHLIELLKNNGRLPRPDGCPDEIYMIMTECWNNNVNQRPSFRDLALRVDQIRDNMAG
inhibition [5],inhibition [11],inhibition [12],inhibition [15],IC50 [22],SMILES,Activity [8],Activity [9],inhibition [17],inhibition [18],inhibition [19],inhibition [20],IC50 [21],further results
Active,inactive,Dose-dependent effect,Dose-dependent effect,2.8 µM,Cc1ccc(S(=O)(=O)N(CC(=O)N(Cc2ccc(C3CCCCC3)cc2)c2ccc(C(=O)O)c(O)c2)Cc2ccccc2C(F)(F)F)cc1,Dose-dependent effect,Dose-dependent effect,Dose-dependent effect,Dose-dependent effect,Dose-dependent effect,Dose-dependent effect,16 µM,Activity [1]: Non-toxic; Activity [2]: Non-toxic; Activity [3]: 84%; Activity [4]: 84%; Activity [6]: Active; Activity [7]: tde; Activity [10]: Active; inhibition [13]: 50%; inhibition [14]: 50%; inhibition [16]: inactive
Active,inactive,Dose-dependent effect,Dose-dependent effect,12.8 µM,O=C(O)c1ccc(N(Cc2ccc(C3CCCCC3)cc2)C(=O)CN(Cc2ccccc2C(F)(F)F)S(=O)(=O)c2c(F)c(F)c(F)c(F)c2F)cc1O,Dose-dependent effect,Dose-dependent effect,Dose-dependent effect,Dose-dependent effect,Dose-dependent effect,Dose-dependent effect,14 µM,Activity [23]: Active; Activity [24]: Active; Activity [25]: tde; Activity [26]: Active; Activity [27]: Active; Activity [28]: Active; inhibition [29]: 50%; inhibition [30]: 50%; inhibition [31]: inactive

# From ChEMBL document CHEMBL2429859, “Inhibiting aberrant signal transducer and activator of transcription protein activation with tetrapodal, small molecule Src homology 2 domain binders: promising agents against multiple myeloma” (J Med Chem, 2013)
